Assay outcomes (PubChem BioAssay)
Hits are enriched below; roughly 4.9% of the tested compounds scored in any of these assays.
STAT1 blocker = STAT1 signaling inhibitors, primary screen, cell-based, HTS, luciferase reporter; NIH 3T3 STAT1-luciferase reporter, IFN-gamma, luminescence; inhibition, % at 5.5 µM; 200,000 tested, 0.35% active; AID 920, 2007;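 active = inhibition above a set limit, the mean inhibition across all tested compounds plus 3 SD, cut at about 34% in these data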
STAT1 act-1 = STAT1 signaling activators, primary screen, cell-based, HTS, luciferase reporter. NIH 3T3 STAT1-luciferase reporter, IFN-gamma, luminescence; 100% = IFN-gamma alone, no compound. activation (% of control), % at 5.5 µM. 200,000 tested, 2.6% active. AID 932, 2007;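 active = activation above the screen-wide mean activation plus 3 SD, cut at about 130% in these data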
NF-kB neuron act = activators of NF-kB expression in neurons, primary screen, cell-based, HTS | human neuronal cells, NF-kB reporter expression; hits give high values | fold change at 12.5 µM | AID 1239, 2008 | 190,000 tested, 1.6% active; in the data active = fold change above about 3.3
APP 5'UTR act = activators of APP 5'UTR luciferase reporter, primary screen, SH-SY5Y cells; SH-SY5Y APP 5'UTR luciferase reporter, luminescence; zero percent = DMSO vehicle wells; activation, % at 2 µM; 190,000 tested, 1% active;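 active = activation above a set limit, based on mean plus 3 SD of controls, cut at about 140% in these data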
STAT3 act-1 = IL-6 driven STAT3 reporter potentiators, primary screen, U3A cells, luciferase, luminescence, MLSCN library. IL-6 STAT3-luciferase reporter; 100% = signal with IL-6 EC80 alone. activation (% of control), % at 5.6 µM. 190,000 tested, 0.91% active;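 active = activation above the screen-wide mean of compound activation plus 3 SD, cut at about 130% in these data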
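Test system: STAT3-luciferase reporter U3A cells; Detection: reporter luminescence signal; Times: 1 h compound pre-exposure, 6 h IL-6 stimulation, 37 °C; Benchmarks: IL-6-only high control; Also added: IL-6 stimulus at 33 ng/mL final.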
STAT3 blocker = IL-6 driven STAT3 reporter inhibitors, primary screen, U3A cells, luciferase, luminescence, MLSCN library; 190,000 tested, 0.89% active; inhibition, % at 5.5 µM; IL-6 STAT3-luciferase reporter; host cell line lacks STAT1; AID 862, 2007;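 active = inhibition above the mean inhibition across all screened compounds plus 3 SD, cut at about 44% in these data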
STAT3 act-2 = STAT3 reporter potentiators, retest of hits, confirmation, U3A cells, luciferase, luminescence; AID 1267, 2008; 1,200 tested, 64% active; shares compounds with STAT3 act-1; potentiation (% of control), % at 5.7 µM; IL-6 potentiation; U3A cells lack STAT1; 100 means same as IL-6 alone;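 active = percent activation of the STAT3 luciferase reporter above a set limit taken from the earlier primary screen, cut at about 130% in these data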
NFkB act STAT3ct = NF-kB reporter activators in human cells, counter-screen for STAT3 activator project; 1,200 tested, 11% active; activation (% of control), % at 5.7 µM; shares compounds with STAT3 act-1; NF-kappaB reporter activation; in the data active = activation above about 120%;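 note: reporter induced by TNF-alpha stimulation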
STAT1 act-2 = STAT1 reporter activators, IFN-gamma induced, counter-screen for STAT3 activator project, cell-based, NIH 3T3, luciferase luminescence | shares compounds with STAT3 act-1 | 1,200 tested, 13% active | activation (% of control), % at 5.7 µM | AID 1318, 2008 | NIH 3T3 STAT1-luciferase reporter;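 active = activation above the solvent-only control well mean plus 3 SD, set per screening run, cut at about 120% in these data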
Of the large screens only hits and unclear results are named; the others gave an inactive call (follow-up assays come after a bar, where shown).

Oc1ccc2ccccc2c1/C=N/Nc1ccccc1	STAT3 act-1 151 | STAT3 act-2 150 | NFkB act STAT3ct inactive | STAT1 act-2 inactive
CCCCc1ccc(NC(=S)NCc2ccccc2OC)cc1	none
CN(C)CCCN1C(=O)C2CCc3[nH]c4ccccc4c3C2C1=O (stereo unspecified)	none
CCOC(=O)CC(=O)Nc1nc2ccccc2s1	none
CCNc1nc(NCC)n2c(SCC(=O)NC34CC5CC(CC(C5)C3)C4)nnc2n1	none
CCOC(=O)C1(Cc2cccc(Cl)c2)CCCN(CCO)C1 (stereo unspecified)	none
COc1ccc(O)c(-c2cc(-c3cccs3)[nH]n2)c1	STAT3 act-1 144 | STAT3 act-2 inactive | NFkB act STAT3ct inactive | STAT1 act-2 inactive
COC(=O)c1ccc(C2C(C(=O)Nc3ccc(C)cc3C)=C(C)Nc3ncnn32)cc1 (stereo unspecified)	none (no result: STAT1 blocker, STAT1 act-1, STAT3 act-1, STAT3 blocker)
O=C1CCCCCN1Cc1nnc(SCc2nc3ccccc3s2)n1-c1ccccn1	STAT3 act-1 139.8 | STAT3 act-2 150.6 | NFkB act STAT3ct 128.5 | STAT1 act-2 144.9
CCOC(=O)c1cc2c(C)nn(-c3ccccc3)c2s1	STAT3 act-1 148 (no result: NF-kB neuron act) | STAT3 act-2 inactive | NFkB act STAT3ct inactive | STAT1 act-2 inactive
N#Cc1cn(CC(=O)O)c2ccccc12	STAT3 act-1 139.8 | STAT3 act-2 139.8 | NFkB act STAT3ct inactive | STAT1 act-2 inactive
COc1ccc(NC(=S)Nc2ccc(S(N)(=O)=O)cc2)c(OC)c1	STAT3 act-1 136.2 | STAT3 act-2 inactive | NFkB act STAT3ct inactive | STAT1 act-2 inactive
COc1ccccc1NC(=O)/C(C#N)=C/c1cc([N+](=O)[O-])ccc1N1CCCC1	none
Cc1cc(C)nc(Nc2n[nH]c(-c3ccccc3Br)n2)n1	none
CCS(=O)(=O)N1CCN(Cc2c[nH]c3ccccc23)CC1	STAT3 act-1 142 | STAT3 act-2 142 | NFkB act STAT3ct inactive | STAT1 act-2 inactive
COCc1cc(C)nc2sc(C(=O)NN)c(-n3cccc3)c12	STAT3 act-1 136.8 | STAT3 act-2 139.0 | NFkB act STAT3ct inactive | STAT1 act-2 inactive
Cc1ccc(C(=O)c2cc([N+](=O)[O-])ccc2N2CCCCC2)c(C)c1	NF-kB neuron act 3.89, STAT3 act-1 137.4 | STAT3 act-2 inactive | NFkB act STAT3ct 152.2 | STAT1 act-2 inactive
COc1ccc(C2c3[nH]c4ccccc4c3CCN2C(=O)c2cc3ncccn3n2)c(F)c1 (stereo unspecified)	STAT3 act-1 146.4 | STAT3 act-2 148.9 | NFkB act STAT3ct inactive | STAT1 act-2 inactive
Fc1cccc(Cl)c1/C=N/Nc1ccccn1	STAT3 act-1 138 | STAT3 act-2 144 | NFkB act STAT3ct inactive | STAT1 act-2 127
CCOC(=O)c1c(C)[nH]c(C(=O)OCC(=O)Nc2cc(C)c(Cl)cc2OC)c1C	STAT3 act-1 142 (no result: APP 5'UTR act) | STAT3 act-2 inactive | NFkB act STAT3ct inactive | STAT1 act-2 inactive
O=C(CCc1nnc(-c2ccc(-c3ccccc3)cc2)o1)N1CCCCC1	none (no result: NF-kB neuron act)
Cc1nc(C(C)NC(=O)CCc2nnc(-c3ccsc3)o2)cs1 (stereo unspecified)	none
CCOC(=O)N1CCN(C(=O)c2ccc3nc4ccsc4c(=O)n3c2)CC1	STAT3 act-1 137 | STAT3 act-2 134 | NFkB act STAT3ct inactive | STAT1 act-2 inactive
O=C(O)Cn1ncc2ccccc2c1=O	none
CSc1cccc(NC(=O)/C=C/c2ccco2)c1	none
O=C1CCSc2ccc(Cl)cc2N1Cc1ccc(Cl)cc1	none
CSc1ccccc1NC(=O)CN1CC(C)OC(C)C1 (stereo unspecified)	none
